Results on four compounds are retold here after paper PMC12574688 (European journal of medicinal chemistry, 2025).

What is called IC50 is the midpoint of a concentration-inhibition curve. As usually defined, the inhibition is the change of the read-out against control, counted positive when it falls.

One data set deals with BT-20 cells. Description: Colony formation assay. The data set is classed as cell-based. The conditions noted are these: varying concentrations.
The target of another data set is BRK (Homo sapiens, UniProt Q13882). Nature of the data set: BRK biochemical inhibitory assay. The settings on record: for inhibition at 2 µM: read-out: % BRK Inhibition. Put shortly: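 Human BRK kinase pre-incubated with test compound for 10 min, then substrate and ATP mix added. Kinase reaction run 1 h. ADP-Glo reagent added for 40 min, then kinase detection reagent for 45 min. Luminescence read. Single-point screens run at 2 μM and at 0.2 μM test compound, given as % BRK inhibition.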
BRK, sequence (Q13882 whole entry): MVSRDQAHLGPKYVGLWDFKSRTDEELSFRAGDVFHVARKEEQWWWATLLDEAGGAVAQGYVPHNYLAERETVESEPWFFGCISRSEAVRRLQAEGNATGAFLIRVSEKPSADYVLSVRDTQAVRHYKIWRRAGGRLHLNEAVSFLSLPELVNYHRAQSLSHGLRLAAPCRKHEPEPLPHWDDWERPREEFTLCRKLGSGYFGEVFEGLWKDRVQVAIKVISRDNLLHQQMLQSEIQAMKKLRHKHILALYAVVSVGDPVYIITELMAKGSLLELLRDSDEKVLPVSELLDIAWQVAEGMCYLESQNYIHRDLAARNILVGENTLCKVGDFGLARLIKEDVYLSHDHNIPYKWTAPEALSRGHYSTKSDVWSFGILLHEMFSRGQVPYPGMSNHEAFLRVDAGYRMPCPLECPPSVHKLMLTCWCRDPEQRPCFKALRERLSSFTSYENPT

Data set [1] concerns AKT phosphorylation in BT-20 cells. Nature of the data set: Western blot of AKT phosphorylation. The data set is classed as cell-based. The settings on record: vs control, preliminary western blot (Figure S3). For orientation: A western blot detects proteins with antibodies after separation by electrophoresis.
Another data set has as its system HCC1806 cells. Nature of the data set: Colony formation assay. The conditions noted are these: single concentration of 10 μM. The data set is classed as cell-based.
The test system of the next data set is MDA.MB.231 cells. Nature of the data set: Colony formation assay. The data set is classed as cell-based. The settings on record: varying concentrations.
In the next data set the test system is MDA.MB.231 cell line. Description: MTT cytotoxicity / cell viability assay. The data set is classed as cell-based.

Structures are written as SMILES. Where two headings read alike, the source gives them in different places.

For the compound `Oc1cccc(Nc2ccnc3[nH]c4ccccc4c23)c1` [Compound 4f, tilfrinib], the colony formation entry in the data set with BT-20 cells, in the data set with HCC1806 cells and in the data set on MDA.MB.231 cells was “reduce the colony formation” in each case. For the same compound, the “Biochemical assay % Inhibition 0.2 μM” value on BRK (0.2 μM, ADP-Glo (Table 3)) came to 86%. In addition, on BRK (2 μM, ADP-Glo (Table 3)), the “Biochemical assay % Inhibition 2 μM” value was found to be 100%. For the same compound, the IC50 on BRK (read-out: BRK IC50, enzymatic inhibition) turned out to be 25 nM; at BRK (read-out: Biochemical assay IC50, ADP-Glo (Table 3)), 25.7 ± 5.05 nM. Moreover, the “% BRK Inhibition” value at BRK (single point, 2 μM, ADP-Glo, pyrimido-indole derivatives (Table 1)) amounted to 100.0 ± 7.8%. For the same compound, in data set [1], the AKT phosphorylation entry is given as “increase in AKT phosphorylation”. The “Cellular assay MDA.MB.231 % Inhibition 10 μM” value with MDA.MB.231 cell line (MTT, 10 μM, 72h treatment) is on record as 31.40%. In the data set with MDA.MB.231 cell line (viability studies, in words), the “cytotoxicity in viability studies” value is “minimal cytotoxicity”.
With `Oc1cccc(-c2cncc(Cl)n2)c1` [Compound 26, 3-(6-chloropyrazin-2-yl)phenol], the inhibition at 2 µM at BRK is 29.6 ± 22.9%.
For the compound `Oc1cccc(-c2cnc3ccccc3n2)c1` [Compound 32, 3-(quinoxalin-2-yl)phenol], the inhibition at 2 µM at BRK came to 48.9 ± 8.9%.
For `Oc1cccc(Nc2ncnc3cc(Br)ccc23)c1` [Compound 35, 3-((7-bromoquinazolin-4-yl)amino)phenol], the inhibition at 2 µM on BRK is 76.1 ± 7.3%.
